Measurements: ChEMBL document CHEMBL3351628, “2,4,5-Trisubstituted thiazole derivatives: a novel and potent class of non-nucleoside inhibitors of wild type and mutant HIV-1 reverse transcriptase” (Eur J Med Chem, 2014)

How the values were obtained:
[1] = Retention time of the compound by HPLC analysis; type: physicochemical
HEK-293T = experiment: Cytotoxicity against HEK293T cells at 10 uM after 48 hrs; type: cell-based; settings: human
Outline: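 HEK 293T cells incubated 48 h with compound at final 10 μM under the antiviral culture conditions, without virus. Viability read with a cell proliferation assay kit.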

[2] = tested on: Human immunodeficiency virus 1; experiment: Antiviral activity against wild type HIV1 infected in HEK293T cells transfected with plasmid VSV-G/pNL4-3.luc.R-E- assessed as inhibition of viral replication after 48 hrs by luciferase reporter gene assay; type: functional, organism-based, HEK-293T; settings: Human immunodeficiency virus 1, HEK-293T, 48 h; read-out: IC50
Outline: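 VSV-G-pseudotyped single-cycle virus: VSVG plasmid plus env-deficient pNL4-3.luc.R⁻E⁻ vector (wild type or RT-mutant) co-transfected into HEK 293T by calcium phosphate. Medium changed at 16 h, supernatant collected 48 h post-transfection, normalised by p24 ELISA to 0.2 ng p24/mL. HEK 293T targets seeded a day ahead; compound added 15 min before virus. Cells lysed 48 h post-infection, luciferase read. IC50 from dose–infectivity curves.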

Structure (SMILES)	Retention_time [1] [min]	Activity (HEK-293T)	IC50 [2] [nM]
COc1ccc(-c2nc(NCc3ccc(F)cc3)sc2Cc2ccccc2)cc1	29.67	Non-toxic	660
CCN(CC)c1nc(-c2ccc(O)cc2)c(Cc2ccccc2)s1	19.11	Non-toxic	4400
COc1ccc(-c2nc(NCc3cc([N+](=O)[O-])ccc3O)sc2Cc2ccccc2)cc1	45.27	Non-toxic	5200
COc1ccc(-c2nc(NCc3c(Cl)cccc3Cl)sc2Cc2ccccc2)cc1	7.67	Non-toxic	7210
COc1ccc(CNc2nc(-c3cc(OC)ccc3OC)c(Cc3ccccc3)s2)cc1	18.55	Non-toxic	6200
COc1ccc(Nc2nc(-c3ccccc3)c(Cc3ccccc3OC)s2)cc1	3.18	Non-toxic	> 10000
COc1ccc(CNc2nc(-c3ccccc3)c(Cc3ccccc3OC)s2)cc1	27.75	Non-toxic	130
COc1ccc(-c2nc(NCc3ccc([N+](=O)[O-])cc3)sc2Cc2ccccc2)cc1	28.54	Non-toxic	800
COc1ccc(CNc2nc(-c3ccc(OC)cc3)c(Cc3ccc(OC)cc3)s2)cc1	26.12	Non-toxic	> 10000
COc1ccc(-c2nc(NCc3cc(OC)c(OC)c(OC)c3)sc2Cc2ccccc2)cc1	17.16	Non-toxic	> 10000
COc1ccc(CNc2nc(-c3ccc(OC)cc3)c(Cc3ccc(F)cc3)s2)cc1	29.46	Non-toxic	> 10000
CCN(CC)c1nc(-c2ccc(OC)cc2)c(Cc2ccccc2)s1	29.77	Non-toxic	2300
COc1ccc(-c2nc(NCc3ccc4ccccc4c3)sc2Cc2ccccc2)cc1	72.49	Non-toxic	960
COc1ccc(-c2nc(NCc3ccc(C#N)cc3)sc2Cc2ccccc2)cc1	20.01	Non-toxic	450
COc1ccc(CNc2nc(-c3ccc(Cl)cc3Cl)c(Cc3ccccc3)s2)cc1	53.29	Non-toxic	140
COc1ccc(CNc2nc(-c3ccco3)c(Cc3ccccc3)s2)cc1	19.97	Non-toxic	700
COc1ccc(-c2nc(NCc3ccccc3OC)sc2Cc2ccccc2)cc1	34.78	Non-toxic	6970
COc1ccc(CN(C)c2nc(-c3ccc(OC)cc3)c(Cc3ccccc3)s2)cc1	47.61	Non-toxic	370
COc1ccc(CNc2nc(-c3ccc(F)cc3)c(Cc3ccccc3)s2)cc1	33.02	Non-toxic	1210
